The values below come from ChEMBL document CHEMBL4513216, “Probing the Open Global Health Chemical Diversity Library for Multistage-Active Starting Points for Next-Generation Antimalarials” (ACS Infect Dis, 2020).

The series is described as follows: Toxicity liver stage against HepG2, at 10uM. The class given is cell-based. Also on record: test concentration 10 uM, cell line HepG2-A16-CD81EGFP. Particulars: human, HepG2-A16-CD81EGFP cells; read-out: INHIBITION
The method in brief: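 Uninfected HepG2-A16-CD81EGFP cells, 3 × 10^3 per well, 1536-well, plated on prespotted compound at 10 μM final, parasite-free screening media added to match infected plates; puromycin 10 μM positive, DMSO 0.5% negative; run in parallel with 48 h PbLuc assay at 37 °C, 5% CO2; viability by CellTiter-Glo luminescence, normalized to controls.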
Consider `COc1ccc(C2=CN=C(C(F)(F)F)CC2N)cc1` (stereo unspecified), for which the cytotoxicity at 10 µM came out at 16.6%.
`Cc1ccc(CN2CC[C@@H](O)[C@@H]2Cc2ccccc2)o1`: the cytotoxicity at 10 µM turned out to be 1.73%.
Turning to `Cn1cccc1C(=O)Nc1cc(F)ccc1OCC1CCCO1` (stereo unspecified), the cytotoxicity at 10 µM was -7.59%.
For `CN(C)CC(=O)N1CCc2ncnc(-c3cncnc3)c2CC1` the value was -2.42%; for `COc1ccccc1NC(=O)NCc1nnc(SC)n1C`, -0.145%.
As to `Cn1cccc1C(=O)N1C[C@H]2CN(CC3CC3)C(=O)[C@H]2C1`, the cytotoxicity at 10 µM is -103%.
With `CCN(CC)S(=O)(=O)CCNc1ncnc2cc(F)c(F)cc12`, the cytotoxicity at 10 µM came out at 25.9%.
Consider `COc1cccc(CN2C[C@@H]3COC[C@]3(CN3CCOCC3)C2)c1`, for which the cytotoxicity at 10 µM was -80.6%.
In the case of `Cc1cccc(C)c1-n1nnnc1C1(NCc2ccco2)CCCC1`, the cytotoxicity at 10 µM was determined as 12.9%.
Regarding `COc1cccc(CC(C)NC(=O)NCc2ccn(C)c2)c1` (stereo unspecified), the cytotoxicity at 10 µM is 0.166%.
For `CCC(=O)N1CCC(c2cc(Nc3ncccn3)nc(C)n2)C1` (stereo unspecified) the value was -24%.
`Cc1noc(C)c1CN1CCC2(CC1)CN(c1ccccn1)CCO2`: the cytotoxicity at 10 µM was -3%.
Take `Cc1cc(CN2C[C@@H]3CC[C@H]2CN(C2Cc4ccccc4C2)C3)on1`: the cytotoxicity at 10 µM is 1.58%.
To `CCCC(C)(C)NC(=O)c1cnc(C)s1` belongs 4.51%; to `Cc1cnc(N2CCOC3(CCCN(C(=O)C(C)C)C3)C2)nc1` (stereo unspecified), 10.9%; to `CCOc1cccc(CNc2cncc(-n3cccn3)n2)c1`, -0.363%.
As to `NC(=O)c1cc(-n2cc(-c3cccc(C(=O)O)c3)cn2)cs1`, the cytotoxicity at 10 µM is -0.387%.
For `c1cn(CCNc2nc(NC3CC3)nc3c2CCNCC3)nn1` the value was -52.8%.
`Cc1nc(C)c(C(=O)N2Cc3ccccc3OCC2Cn2ccnc2)o1` (stereo unspecified): the cytotoxicity at 10 µM worked out at 7.92%.
`Cc1nc(C(=O)NCCS(=O)(=O)N2CCCC2)cs1`: the cytotoxicity at 10 µM amounted to 13.4%.
For `CS(=O)(=O)N1CCO[C@@H]2CN(C(=O)C3CC(F)(F)C3)C[C@@H]2C1` the value was 6.19%; for `CC(=O)N1[C@H](Cn2cncn2)C[C@@H]2CN(S(C)(=O)=O)CC[C@@H]21`, -10.9%.
For `Cc1nc(N2CCCC2)nc2c1CN(C(=O)N(C)C)CC2` the value was 4.29%; for `Cc1nnsc1CNC(=O)CSCc1ccccc1Cl`, -2.85%; for `CCCOc1ccc2c(c1)OCC(C(=O)NC(C)Cn1cccn1)=C2` (stereo unspecified), 4.46%.
To `COc1ccc(CNC(=O)N(Cc2ccc(F)cc2F)C2CC2)cn1` belongs -6.67%.
In the case of `c1ccc(CO[C@@H]2CO[C@@]3(CCN(Cc4ccccn4)C3)C2)nc1`, the cytotoxicity at 10 µM is -9.62%.
Turning to `Cc1nc(CN2CCOC(c3nc(C(C)C)n[nH]3)C2)oc1C` (stereo unspecified), the cytotoxicity at 10 µM is -7.98%.
For `Cc1ccc(C(C)(O)CNC(=O)c2sccc2Br)o1` (stereo unspecified), the cytotoxicity at 10 µM was determined as 4.77%.
With `CC(C)(C)Cc1noc2ncc(C(=O)N3CCC3)cc12`, the cytotoxicity at 10 µM came out at 7.28%.
Regarding `Cc1cc(-n2cncn2)ccc1C(=O)Nc1ccc(N2CCCC2)cn1`, the cytotoxicity at 10 µM turned out to be 7.26%.
For `CNC(=O)Cc1cc2nccc(-c3c(OC)cccc3OC)n2n1` the value was -10.4%.
Take `Cc1cnc(CNCc2cn(CCN3CCSCC3)nc2C)cn1`: the cytotoxicity at 10 µM was -0.629%.
For `CCC(C)(C)NC(=O)c1ccc(-c2ccco2)[nH]c1=O` the value was -15.6%; for `COc1ccccc1-n1c(CC(C)C)nnc1SCC(=O)O`, -6.71%.
As for `CCOCCC(=O)N1CCCN(c2ccccc2C)CC1`, the cytotoxicity at 10 µM is -7.68%.
As to `O=C(NC1CCC1)[C@@H]1C[C@@H]2CCN(Cc3cccs3)C[C@@H]2O1`, the cytotoxicity at 10 µM worked out at 5.38%.
To `O=C(CCn1cccn1)N1C[C@H]2CC[C@@H](C1)N(Cc1ccccn1)C2=O` belongs -13.6%; to `Cc1n[nH]c(C2CN(C(=O)c3scnc3C)CCO2)n1` (stereo unspecified), 10.6%; to `CS(=O)(=O)Nc1ccn(Cc2cccc(Cl)c2)n1`, 8.66%.
As to `CS(=O)(=O)NC1CCN(C(=O)CCC2CCCO2)CC1` (stereo unspecified), the cytotoxicity at 10 µM was -0.367%.
For the molecule `CN(Cc1csc(-c2ccccc2)n1)C(=O)CCNS(C)(=O)=O`, the cytotoxicity at 10 µM turned out to be 0.571%.
Take `CCn1cnnc1CNC(=O)NCC(c1cccs1)N1CCCC1` (stereo unspecified): the cytotoxicity at 10 µM is -7.72%.
For `CCOC(=O)c1coc(N2CCC(C(C)N3CCCC3)CC2)n1` (stereo unspecified) the value was -1.89%; for `Cc1ccc(CN(Cc2ccccn2)C(=O)[C@H]2CC[C@@H](N)C2)s1`, -0.327%.
With `N#Cc1ccnc(N2CCC(NCCN3CCCC3)CC2)c1`, the cytotoxicity at 10 µM was -53%.
On to `CN(Cc1cc[nH]n1)C(C(=O)O)c1ccc(Cl)cc1` (stereo unspecified), for which the cytotoxicity at 10 µM stood at 0.595%.
`CC(NC(=O)NCCCN(C)S(C)(=O)=O)c1ccc(C#N)cc1` (stereo unspecified): the cytotoxicity at 10 µM is -5.77%.
For `Cn1cc(C2CCCN2C(=O)CCn2c(=O)oc3ccccc32)cn1` (stereo unspecified), the cytotoxicity at 10 µM was determined as 4.91%.
For `COC(=O)CNC(=O)c1cn(Cc2ccccc2F)nn1` the value was 4.98%.
Regarding `CCn1cc(C(=O)N(C)[C@@H]2CC[C@@H](N3CCCC3)[C@@H]2O)c(C)n1`, the cytotoxicity at 10 µM was found to be 5.92%.
Turning to `O=C(NCC(=O)N1CCCCC1)c1ccc(Cl)cc1I`, the cytotoxicity at 10 µM is -11.5%.
Regarding `CN(CC1(CO)CCC1)C(=O)C1CCC(=O)N(Cc2ccc(Cl)cc2)C1` (stereo unspecified), the cytotoxicity at 10 µM is -11.2%.
In the case of `CC(O)(CN1CCC(O)CC1)c1cccc(C(F)(F)F)c1` (stereo unspecified), the cytotoxicity at 10 µM was -0.0552%.
`C[C@@H](O)CNC(=O)CCc1nc2cccnc2[nH]1`: the cytotoxicity at 10 µM was -6.9%.
As for `O=C(c1cnc(-c2cccs2)s1)N1CCCC(n2cccn2)C1` (stereo unspecified), the cytotoxicity at 10 µM was -10.8%.
For `Cc1ccccc1OCCC(=O)N(C)Cc1c(C)noc1C` the value was -8.73%; for `CC(C)=CCN1CC2(CCN(Cc3cccc(C#N)c3)CC2)CC1=O`, -4.39%; for `COCCNC(=O)Nc1ccn(-c2cccc(C(F)(F)F)c2)n1`, -1.94%.
As for `Cc1cc(N2CCN(c3nc4ccccc4cc3CO)CC2)nc(C)n1`, the cytotoxicity at 10 µM came to 7.86%.
For `CCc1nc(N2CCC3(CCC(=O)N(CCCO)C3)CC2)no1`, the cytotoxicity at 10 µM was determined as 0.814%.
In the case of `COc1ccc(-n2nnc(C(=O)NCC3CCCCC3)n2)cc1`, the cytotoxicity at 10 µM is 1.01%.
`CCn1c(C)nnc1CN(C)C1CCN(CC2CCC2)C1` (stereo unspecified): the cytotoxicity at 10 µM was -11.5%.
For `CCc1nc(CN(C)C2CCN(CCc3ccncc3)C2)no1` (stereo unspecified), the cytotoxicity at 10 µM was -20.2%.
For the molecule `N#Cc1ccccc1OCCN1CCCC1Cn1cccn1` (stereo unspecified), the cytotoxicity at 10 µM was -9.14%.
For `CC(O)C1CCN(Cc2cnc3c(-c4ccccc4)cnn3c2)CC1` (stereo unspecified), the cytotoxicity at 10 µM is -0.537%.
As for `Cc1n[nH]c(C)c1CCC(=O)NC1CCCN(c2ccccc2F)C1` (stereo unspecified), the cytotoxicity at 10 µM is -13.7%.
For `N#CC1COCCN1C(=O)c1cccc2cc[nH]c12` (stereo unspecified), the cytotoxicity at 10 µM amounted to 7.1%.
To `CCOc1cc(=O)n2c(c1C(=O)OCc1cccc(C)c1)CCCC2` belongs -15.1%; to `Cc1ccc(N2CCCc3sc(C(=O)NCc4ccc(C)o4)nc32)nn1`, 4.93%.
As to `CCC(NC(=O)c1ccco1)c1ccccc1OCC(=O)N1CCCC1` (stereo unspecified), the cytotoxicity at 10 µM was found to be 4.9%.
